Consider 26 compounds from ChEMBL document CHEMBL4431330, “3-Arylpropionylhydroxamic acid derivatives as Helicobacter pylori urease inhibitors: Synthesis, molecular docking and biological evaluation” (Bioorg Med Chem, 2016).

pIC50, pKi: −log10 of the molar value. Active and inactive are the calls of the source. The rule behind the calls is not given here.

Series [1] addresses T1, Urease subunit alpha/Urease subunit beta (Helicobacter pylori (strain ATCC 700392 / 26695) (Campylobacterpylori), UniProt P69996). Briefly: Inhibition of Helicobacter pylori urease using urea as substrate assessed as ammonia production after 50 mins by indophenol method. The class given is protein-complex assay. A digest of the protocol:
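Urease prepared from H. pylori grown 24 h at 37 °C in Brucella broth with 10% heat-inactivated horse serum under microaerobic conditions. Cells washed in PBS pH 7.4, sonicated with protease inhibitors, desalted on Sephadex G-25, stored in glycerol at 4 °C. Enzyme (10 U) pre-incubated with compound 50 min at 37 °C. Ammonia read by absorbance (indophenol method).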

Series [2] in a line: Protein binding in rabbit plasma after 20 mins by ultra-filtration method. Particulars: read-out: PPB (converted). The class given is ADME, cell-free, Oryctolagus cuniculus. Put shortly: (§1)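 Ultrafiltration, in triplicate. Compound was incubated with human plasma or freshly collected rabbit plasma for 20 min at 37 °C. Samples were then centrifuged through filter devices at 5000 r/min for 15 min at 37 °C. Initial plasma and ultrafiltrate were diluted 8-fold and read by UV-vis. Nonspecific membrane binding was corrected using PBS spiked at the same concentration. % bound = (1 − Cf/(C0(1−NBS)))×100.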

Series [3] deals with T1, Urease subunit alpha/Urease subunit beta. Briefly: Inhibition of Helicobacter pylori urease using urea as substrate assessed as inhibition constant for enzyme-urea-inhibitor complex by non-linear fitting analysis. The class given is protein-complex assay. Put shortly:
(§2)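 Urease came from H. pylori grown 24 h at 37 °C in Brucella broth with 10% heat-inactivated horse serum under microaerobic conditions. Washed cells were sonicated with protease inhibitors, desalted on Sephadex G-25, and stored in glycerol. Ammonia production rate (indophenol) was measured across urea gradients below 4 mM at each inhibitor level. V–[S] curves were fitted nonlinearly. Fitted constants b and c were plotted linearly against [I], and Ki and Ki′ were taken from the X-axis intercepts.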

Series [4] has as its target T2, Urease subunit alpha/Urease subunit beta (Helicobacter pylori (strain ATCC 700392 / 26695) (Campylobacterpylori)) (UniProt P69996+P14916). The series can be described thus: Potency index, ratio of acetohydroxamic acid IC50 to compound IC50 for Helicobacter pylori urease. It is filed as protein-complex assay. A digest of the protocol:
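Ratio of the acetohydroxamic acid IC50 to the compound IC50. […] Ammonia formed from urea was then read by the Weatherburn indophenol method.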

Series [5] is described as follows: Protein binding in human plasma after 20 mins by ultra-filtration method. It is filed as ADME, cell-free. Particulars: read-out: PPB (converted). Put shortly: as §1
Series [6] concerns the target T2, Urease subunit alpha/Urease subunit beta (Helicobacter pylori (strain ATCC 700392 / 26695) (Campylobacterpylori)). The series can be described thus: Mixed inhibition of Helicobacter pylori urease assessed as dissociation of enzyme-urea-inhibitor complex by non-linear fitting analysis.
Series [7] has as its target T1, Urease subunit alpha/Urease subunit beta. Briefly: Inhibition of Helicobacter pylori urease using urea as substrate assessed as inhibition constant for enzyme-inhibitor complex by non-linear fitting analysis. It is filed as protein-complex assay. Put shortly:
as §2

Series [8] has the same target. Briefly: Substrate inhibition of Helicobacter pylori urease in presence of >4 mM urea by indophenol method. The class given is protein-complex assay. A digest of the protocol: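 No inhibitor. H. pylori urease velocity (indophenol ammonia read-out) was measured against a range of urea concentrations. Km and the substrate-inhibition constant Ksi were obtained by nonlinear least-squares fitting of V = Vmax[S]/(Km + [S] + [S]²/Ksi).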

T1 sequence (P69996 whole entry): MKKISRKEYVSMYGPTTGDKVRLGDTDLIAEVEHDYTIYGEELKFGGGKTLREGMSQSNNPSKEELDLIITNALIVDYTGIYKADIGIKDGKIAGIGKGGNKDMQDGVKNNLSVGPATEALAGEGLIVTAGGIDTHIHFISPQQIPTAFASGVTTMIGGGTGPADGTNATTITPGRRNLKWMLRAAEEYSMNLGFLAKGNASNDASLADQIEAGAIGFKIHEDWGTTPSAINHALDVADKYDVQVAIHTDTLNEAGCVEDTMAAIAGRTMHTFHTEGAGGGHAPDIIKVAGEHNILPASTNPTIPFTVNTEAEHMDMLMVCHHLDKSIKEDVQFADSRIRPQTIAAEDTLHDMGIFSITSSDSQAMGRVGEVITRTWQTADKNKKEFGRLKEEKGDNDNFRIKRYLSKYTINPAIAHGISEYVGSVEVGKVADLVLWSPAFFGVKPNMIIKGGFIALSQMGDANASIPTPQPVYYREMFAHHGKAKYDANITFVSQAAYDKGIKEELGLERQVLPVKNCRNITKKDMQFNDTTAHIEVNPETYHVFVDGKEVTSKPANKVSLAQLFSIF
T1 sequence (P14916 whole entry, further chain): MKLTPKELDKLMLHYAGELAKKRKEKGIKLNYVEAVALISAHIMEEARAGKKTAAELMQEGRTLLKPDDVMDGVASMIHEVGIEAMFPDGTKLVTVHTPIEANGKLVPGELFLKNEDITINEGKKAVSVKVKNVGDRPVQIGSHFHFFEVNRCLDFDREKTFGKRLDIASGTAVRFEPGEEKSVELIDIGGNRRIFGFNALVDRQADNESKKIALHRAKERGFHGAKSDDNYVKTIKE
T2 sequence (P14916 whole entry, looked up): as the sequence (P14916 whole entry, further chain) above
T2 sequence (P69996 whole entry, looked up): as the sequence (P69996 whole entry) above

Turning to `O=C(CC(O)c1ccc(Cl)cc1Cl)NO` (stereo not drawn), the pIC50 – broadly, −log10 of the IC50, conventionally taken in molar units – in series [1] was 4.87.

Turning to `CN(O)C(=O)CC(O)c1cccc(Cl)c1` (stereo not drawn), in series [1], the negative logarithm of the IC50 (pIC50) was 4.32.

`CN(O)C(=O)CC(O)c1ccc(Cl)cc1` (stereo not drawn): the pIC50 in series [1] is 4.06. Same read-out and setting: to `CN(O)C(=O)CC(O)c1cc(Cl)ccc1OCc1ccccc1` (stereo not drawn) belongs 4.58. Still for that read-out and setting: to `CC(=O)NO` [ACETOHYDROXAMIC ACID] belongs 4.62; to `CN(O)C(=O)CC(O)c1ccc(OCc2ccccc2)cc1` (stereo not drawn), 3.70; to `CN(O)C(=O)CC(O)c1c(Cl)cccc1Cl` (stereo not drawn), 4.11. Same read-out and setting: as for `COc1cccc(C(O)CC(=O)N(C)O)c1` (stereo not drawn), the figure is 4.05. As for `COc1ccc(C(O)CC(=O)N(C)O)cc1OC` (stereo not drawn), in series [1], the pIC50 is 3.39. Regarding `O=C(CC(O)c1cc(Cl)ccc1O)NO` (stereo not drawn), the fraction unbound at 20 min was 0.548 in series [2] and 0.472 in series [5]. The negative logarithm of the Ki (pKi) (in general, the Ki on a negative log10 scale, so that one unit is a factor of ten) in series [3] was 5.92; in series [7] it was 5.32. Besides, the Ratio IC50 in series [4] was over 20. In addition, in series [1], the negative-log IC50 (pIC50) was 5.96. Further, in series [6], the inhibition result was “Active”. On to `CN(O)C(=O)CC(O)c1cccc(Cl)c1Cl` (stereo not drawn), for which the pIC50 in series [1] is 4.02. For the compound `CN(O)C(=O)CC(O)c1ccc(Cl)cc1Cl` (stereo not drawn), the pIC50 in series [1] was 3.44. Same read-out and setting: to `CN(O)C(=O)CC(O)c1ccc(Cl)c(Cl)c1` (stereo not drawn) belongs 4.04; to `COc1cc(C(O)CC(=O)N(C)O)ccc1OCc1ccccc1` (stereo not drawn), 3.59.

In the case of `NC(N)=O` [UREA], the negative-log Ki (pKi) in series [8] is 2.19. As for `CN(O)C(=O)CC(O)c1cc(Cl)ccc1O` (stereo not drawn), in series [1], the negative logarithm of the IC50 (pIC50) is 4.52. Same read-out and setting: as for `CN(O)C(=O)CC(O)c1ccc(OCc2ccccc2)c(OCc2ccccc2)c1` (stereo not drawn), the figure is 3.42; as for `COc1ccccc1C(O)CC(=O)N(C)O` (stereo not drawn), 4.08. The same measure, in the same setting: as for `CN(O)C(=O)CC(O)c1ccc(N(C)C)cc1` (stereo not drawn), the figure is 3.54; as for `CN(O)C(=O)CC(O)c1ccc(F)cc1` (stereo not drawn), 4.11. In the case of `O=C(CC(O)c1cc(Cl)ccc1OCc1ccccc1)NO` (stereo not drawn), the values for the fraction unbound at 20 min in series [2] and in series [5] were 0.562 and 0.626, respectively. Moreover, the negative logarithm of the Ki (pKi) is 6.43 in series [3] and 6.39 in series [7]. In addition, the Ratio IC50 in series [4] is over 20. Besides, in series [1], the negative-log IC50 (pIC50) is 6.82. Also, the inhibition result in series [6] was “Active”.

In the case of `CN(O)C(=O)CC(O)c1ccccc1Cl` (stereo not drawn), the pIC50 in series [1] was 4.25.

Regarding `COc1ccc(C(O)CC(=O)N(C)O)cc1` (stereo not drawn), the pIC50 in series [1] is 3.48.

`CN(O)C(=O)CC(O)c1ccc(Br)cc1` (stereo not drawn): the negative logarithm of the IC50 (pIC50) in series [1] was 4.01. On the same count and under the same terms, to `CN(O)C(=O)CC(O)c1cccc(F)c1` (stereo not drawn) belongs 4.15; to `CN(O)C(=O)CC(O)c1cccc(Br)c1` (stereo not drawn), 4.11.
